What was measured:
[1] = Drug level in HIV-1 infected patient urine assessed as zidovudine-5-O-glucoronide level at 200 mg, po bid on day 10 coadministered with 500 mg, po bid amdoxovir by LC-MS/MS analysis; assay type: ADME, organism-based; conditions: human, in vivo
Procedure, shortened: (§1)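 At steady state (day 10), urine collected over one 12-h dose interval was analyzed by LC-MS/MS for AMDX, DXG, ZDV and ZDV-5′-O-glucuronide. Samples were diluted 100-fold, and the assay was linear from 1 to 500 μg/ml. Results are expressed as percentage of the dose recovered as each analyte (geometric means). Subjects were untreated HIV-1-infected adults.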

[2] = Tmax in HIV-1 infected patient at 200 mg, po bid on day 10 coadministered with 500 mg, po bid amdoxovir by LC-MS/MS analysis; assay type: ADME, organism-based; conditions: human, in vivo
Procedure, shortened: (§2)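 Untreated Hispanic HIV-infected adults (VL ≥5,000 copies/ml, CD4 ≥200 cells/mm3) dosed orally b.i.d. for 10 days. Methanol extraction with internal standard, then LC-MS/MS for ZDV. Noncompartmental steady-state Tmax reported as geometric mean.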

[3] = Drug level in HIV-1 infected patient urine on day 10 assessed as zidovudine-5-O-glucoronide level by LC-MS/MS analysis; assay type: ADME; conditions: human, in vivo; procedure, shortened: as §1
Homo sapiens [4] = assay: Ratio of AUC (0 to 12 hrs) in HIV-1 infected patient at 300 mg, po bid on day 10 coadministered with 500 mg, po bid amdoxovir to AUC (0 to 12 hrs) in HIV-1 infected patient at 300 mg, po bid on day 1 coadministered with 500 mg, po bid amdoxovir; assay type: ADME, organism-based; conditions: in vivo
Procedure, shortened: (§3)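 Untreated Hispanic HIV-infected adults (VL ≥5,000 copies/ml, CD4 ≥200 cells/mm3) dosed orally b.i.d. Plasma sampled 0–12 h after first dose (day 1) and 0–48 h after last dose (day 10) into DCF-containing EDTA tubes, stored −80°C. ZDV measured by validated LC-MS/MS (linear 2–5,000 ng/ml). Noncompartmental analysis assuming extravascular input. Accumulation taken as AUCτ (τ = 12 h) day 10 / AUCτ day 1, as geometric means.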

[5] = Apparent oral clearance in HIV-1 infected patient at 300 mg, po bid on day 10 coadministered with 500 mg, po bid amdoxovir by LC-MS/MS analysis; assay type: ADME, organism-based; conditions: human, in vivo
Procedure, shortened: (§4)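 Untreated Hispanic HIV-1-infected adults (viral load ≥5,000 copies/ml, CD4 ≥200 cells/mm3). Blood was drawn into DCF-containing EDTA tubes on day 1 (0–12 h) and on day 10 (0–48 h post last dose), then stored at −80°C. Plasma was methanol-extracted with an internal standard and run by LC-MS/MS (2–3,000 ng/ml AMDX/DXG; 2–5,000 ng/ml ZDV). Noncompartmental analysis assumed extravascular input; τ = 12 h; geometric means reported; accumulation was taken as AUCτ day 10/day 1.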

[6] = Half life in HIV-1 infected patient at 300 mg, po bid on day 10 coadministered with 500 mg, po bid amdoxovir by LC-MS/MS analysis; assay type: ADME, organism-based; conditions: human, in vivo; procedure, shortened: as §4
[7] = Drug level in HIV-1 infected patient urine assessed as zidovudine-5-O-glucoronide level at 300 mg, po bid on day 10 coadministered with 500 mg, po bid amdoxovir by LC-MS/MS analysis; assay type: ADME, organism-based; conditions: human, in vivo; procedure, shortened: as §1
[8] = Tmax in HIV-1 infected patient on day 10 by LC-MS/MS analysis; assay type: ADME, organism-based; conditions: human, in vivo; procedure, shortened: as §2
[9] = Half life in HIV-1 infected patient at 200 mg, po bid on day 10 coadministered with 500 mg, po bid amdoxovir by LC-MS/MS analysis; assay type: ADME, organism-based; conditions: human, in vivo; procedure, shortened: as §4
[10] = Apparent oral clearance in HIV-1 infected patient on day 10 by LC-MS/MS analysis; assay type: ADME, organism-based; conditions: human, in vivo; procedure, shortened: as §4
[11] = Drug level in HIV-1 infected patient urine on day 10 by LC-MS/MS analysis; assay type: ADME; conditions: human, read-out: Drug uptake; procedure, shortened: as §1
[12] = Drug level in HIV-1 infected patient urine at 300 mg, po bid on day 10 coadministered with 500 mg, po bid amdoxovir by LC-MS/MS analysis; assay type: ADME, organism-based; conditions: human, read-out: Drug uptake; procedure, shortened: as §1
[13] = Drug level in HIV-1 infected patient urine at 200 mg, po bid on day 10 coadministered with 500 mg, po bid amdoxovir by LC-MS/MS analysis; assay type: ADME, organism-based; conditions: human, read-out: Drug uptake; procedure, shortened: as §1
[14] = Tmax in HIV-1 infected patient at 300 mg, po bid on day 10 coadministered with 500 mg, po bid amdoxovir by LC-MS/MS analysis; assay type: ADME, organism-based; conditions: human, in vivo; procedure, shortened: as §2
Homo sapiens [15] = assay: Ratio of AUC (0 to 12 hrs) in HIV-1 infected patient at 200 mg, po bid on day 10 coadministered with 500 mg, po bid amdoxovir to AUC (0 to 12 hrs) in HIV-1 infected patient at 200 mg, po bid on day 1 coadministered with 500 mg, po bid amdoxovir; assay type: ADME, organism-based; conditions: in vivo; procedure, shortened: as §3
[16] = Half life in HIV-1 infected patient on day 10 by LC-MS/MS analysis; assay type: ADME, organism-based; conditions: human, in vivo; procedure, shortened: as §4
Homo sapiens [17] = organism: Homo sapiens; assay: Ratio of AUC (0 to 12 hrs) in HIV-1 infected patient on day 10 to AUC ( 0 to 12 hrs) in HIV-1 infected patient on day 1; assay type: ADME, organism-based; conditions: in vivo; procedure, shortened: as §3
[18] = Apparent oral clearance in HIV-1 infected patient at 200 mg, po bid on day 10 coadministered with 500 mg, po bid amdoxovir by LC-MS/MS analysis; assay type: ADME, organism-based; conditions: human, in vivo; procedure, shortened: as §4
[19] = Tmax in HIV-1 infected patient at 500 mg, po bid on day 10 coadministered with 200 mg, po bid zidovudine by LC-MS/MS analysis; assay type: ADME, organism-based; conditions: human, in vivo
Procedure, shortened: (§5)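 Treatment-naive Hispanic HIV-1-infected adults (≥5,000 RNA copies/ml, CD4 ≥200 cells/mm3). Blood drawn after first dose on day 1 (0–12 h) and after last dose on day 10 (0–48 h) into DCF-containing EDTA tubes to block ex vivo deamination, centrifuged, plasma stored −80°C. Methanol extraction with internal standard, LC-MS/MS (linear 2–3,000 ng ml−1 for AMDX and DXG). Noncompartmental analysis assuming extravascular input; geometric means reported.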

[20] = Cmax in HIV-1 infected patient at 500 mg, po bid on day 10 by LC-MS/MS analysis; assay type: ADME, organism-based; parameters: dose 500 mg, route oral; conditions: human, in vivo; procedure, shortened: as §4
[21] = Half life in HIV-1 infected patient at 500 mg, po bid on day 10 coadministered with 200 mg, po bid zidovudine by LC-MS/MS analysis; assay type: ADME, organism-based; conditions: human, in vivo; procedure, shortened: as §4
[22] = AUC (0 to 12 hrs) in HIV-1 infected patient at 500 mg, po bid on day 10 coadministered with 300 mg, po bid zidovudine by LC-MS/MS analysis; assay type: ADME, organism-based; parameters: dose 500 mg, time < 12 hr, route oral; conditions: human, plasma; procedure, shortened: as §4
[23] = Cmax in HIV-1 infected patient at 500 mg, po bid on day 10 coadministered with 300 mg, po bid zidovudine by LC-MS/MS analysis; assay type: ADME, organism-based; parameters: dose 500 mg, route oral; conditions: human, in vivo; procedure, shortened: as §4
[24] = AUC (0 to 12 hrs) in HIV-1 infected patient at 500 mg, po bid on day 10 by LC-MS/MS analysis; assay type: ADME, organism-based; parameters: dose 500 mg, time < 12 hr, route oral; conditions: human, plasma; procedure, shortened: as §4
Homo sapiens [25] = assay: Ratio of AUC (0 to 12 hrs) in HIV-1 infected patient at 500 mg, po bid on day 10 coadministered with 200 mg, po bid zidovudine to AUC (0 to 12 hrs) in HIV-1 infected patient at 500 mg, po bid on day 1 coadministered with 200 mg, po bid zidovudine; assay type: ADME, organism-based; conditions: in vivo; procedure, shortened: as §4
[26] = Half life in HIV-1 infected patient at 500 mg, po bid on day 10 coadministered with 300 mg, po bid zidovudine by LC-MS/MS analysis; assay type: ADME, organism-based; conditions: human, in vivo; procedure, shortened: as §4
[27] = Apparent oral clearance in HIV-1 infected patient at 500 mg, po bid on day 10 coadministered with 200 mg, po bid zidovudine by LC-MS/MS analysis; assay type: ADME, organism-based; conditions: human, in vivo; procedure, shortened: as §4
[28] = Half life in HIV-1 infected patient at 500 mg, po bid on day 1 by LC-MS/MS analysis; assay type: ADME, organism-based; conditions: human, in vivo; procedure, shortened: as §4
Homo sapiens [29] = assay: Ratio of AUC (0 to 12 hrs) in HIV-1 infected patient at 500 mg, po bid on day 10 to AUC (0 to 12 hrs) in HIV-1 infected patient at 500 mg, po bid on day 1; assay type: ADME, organism-based; conditions: in vivo; procedure, shortened: as §4
Homo sapiens [30] = assay: Ratio of AUC (0 to 12 hrs) in HIV-1 infected patient at 500 mg, po bid on day 10 coadministered with 300 mg, po bid zidovudine to AUC (0 to 12 hrs) in HIV-1 infected patient at 500 mg, po bid on day 1 coadministered with 300 mg, po bid zidovudine; assay type: ADME, organism-based; conditions: in vivo; procedure, shortened: as §4
[31] = Apparent oral clearance in HIV-1 infected patient at 500 mg, po bid on day 10 by LC-MS/MS analysis; assay type: ADME, organism-based; conditions: human, in vivo; procedure, shortened: as §4
[32] = Tmax in HIV-1 infected patient at 500 mg, po bid on day 10 by LC-MS/MS analysis; assay type: ADME, organism-based; conditions: human, in vivo; procedure, shortened: as §5
[33] = AUC (0 to 12 hrs) in HIV-1 infected patient at 500 mg, po bid on day 10 coadministered with 200 mg, po bid zidovudine by LC-MS/MS analysis; assay type: ADME, organism-based; parameters: dose 500 mg, time < 12 hr, route oral; conditions: human, plasma; procedure, shortened: as §4
[34] = Cmax in HIV-1 infected patient at 500 mg, po bid on day 10 coadministered with 200 mg, po bid zidovudine by LC-MS/MS analysis; assay type: ADME, organism-based; parameters: dose 500 mg, route oral; conditions: human, in vivo; procedure, shortened: as §4
[35] = Apparent oral clearance in HIV-1 infected patient at 500 mg, po bid on day 10 coadministered with 300 mg, po bid zidovudine by LC-MS/MS analysis; assay type: ADME, organism-based; conditions: human, in vivo; procedure, shortened: as §4
[36] = Half life in HIV-1 infected patient at 500 mg, po bid on day 10 by LC-MS/MS analysis; assay type: ADME, organism-based; conditions: human, in vivo; procedure, shortened: as §4
[37] = Tmax in HIV-1 infected patient at 500 mg, po bid on day 1 by LC-MS/MS analysis; assay type: ADME, organism-based; conditions: human, in vivo; procedure, shortened: as §5
Homo sapiens [38] = assay: Tmax in HIV-1 infected patient assessed as beta-D-dioxolane guanosine level at 500 mg, po bid on day 1 by LC-MS/MS analysis; assay type: ADME, organism-based; conditions: in vivo; procedure, shortened: as §4
[39] = Tmax in HIV-1 infected patient at 500 mg, po bid on day 10 coadministered with 300 mg, po bid zidovudine by LC-MS/MS analysis; assay type: ADME, organism-based; conditions: human, in vivo; procedure, shortened: as §5
[40] = Cmax in HIV-1 infected patient at 500 mg, po bid on day 1 by LC-MS/MS analysis; assay type: ADME, organism-based; parameters: dose 500 mg, route oral; conditions: human, in vivo; procedure, shortened: as §4

A Drug uptake [1] of 61.87%, a Tmax [2] of 0.5 h and a Drug uptake [3] of 61.15% were found for `Cc1cn([C@H]2C[C@H](N=[N+]=[N-])[C@@H](CO)O2)c(=O)[nH]c1=O` [ZIDOVUDINE] in this work. The “Ratio AUC” value (Homo sapiens [4]) was 0.86, the CL/F [5] was 30 mL/min/kg and the half-life [6] was 2.4 h. For the same compound, the Drug uptake [7] was 62.89%, the Tmax [8] was 0.5 h and the half-life [9] was 2.5 h. It also gave a CL/F [10] of 23.2 mL/min/kg, a dose excreted [11] of 6.24% and a dose excreted [12] of 6.74%. The dose excreted [13] was 5.88%, the Tmax [14] was 0.5 h and the “Ratio AUC” value (Homo sapiens [15]) was 1.04. The half-life [16] was 2.2 h, the “Ratio AUC” value (Homo sapiens [17]) was 1.21 and the CL/F [18] was 39 mL/min/kg.

A Tmax [19] of 2.5 h, a Cmax [20] of 499 ng/mL and a half-life [21] of 1.7 h were found for `Nc1nc(N)c2ncn([C@H]3CO[C@@H](CO)O3)c2n1` [AMDOXOVIR] in this work. For the same compound, the AUC at 12 h [22] was 2090 ng·h/mL, the Cmax [23] was 714 ng/mL and the AUC at 12 h [24] was 1330 ng·h/mL. For the same compound, the “Ratio AUC” value (Homo sapiens [25]) was 0.99, the half-life [26] was 1.1 h and the CL/F [27] was 74.7 mL/min/kg. The half-life [28] was 1.3 h, the “Ratio AUC” value (Homo sapiens [29]) was 0.95 and the “Ratio AUC” value (Homo sapiens [30]) was 0.67. For the same compound, the CL/F [31] was 91.5 mL/min/kg, the Tmax [32] was 2 h and the AUC at 12 h [33] was 1730 ng·h/mL. For the same compound, the Cmax [34] was 649 ng/mL, the CL/F [35] was 63.5 mL/min/kg and the half-life [36] was 1.4 h. It also gave a Tmax [37] of 1 h, a Tmax (Homo sapiens [38]) of 1 h and a Tmax [39] of 2.5 h. It also gave a Cmax [40] of 514 ng/mL.
